Data: ChEMBL document CHEMBL4028805, “Phenylthiazole Antibacterial Agents Targeting Cell Wall Synthesis Exhibit Potent Activity in Vitro and in Vivo against Vancomycin-Resistant Enterococci” (J Med Chem, 2017)
≈ marks a conversion by molar mass, not a printed value. Calls of active or inactive are those of the source.

How the values were obtained:
Acinetobacter baumannii [1] = experiment: Antibacterial activity against Acinetobacter baumanii ATCC 19606 after 18 to 22 hrs in absence of colistin by broth microdilution method; assay type: functional; conditions: ATCC 19606 = CIP 70.34 = JCM 6841
In short: (§1)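 Broth microdilution per CLSI guidelines. Gram-negatives grown in TSB. Each strain tested alone and again with colistin at ¼ × MIC to permeabilize the outer membrane. Plates incubated at 37 °C for 18–22 h. MIC read as the lowest concentration showing no visible growth.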

Escherichia coli [2] = experiment: Antibacterial activity against Escherichia coli O157:H7 ATCC 35150 after 18 to 22 hrs in absence of colistin by broth microdilution method; assay type: functional
Enterobacter cloacae [3] = experiment: Antibacterial activity against Enterobacter cloacae BAA-1154 after 18 to 22 hrs in absence of colistin by broth microdilution method; assay type: functional
Klebsiella pneumoniae [4] = experiment: Antibacterial activity against Klebsiella pneumoniae BAA-1706 after 18 to 22 hrs in absence of colistin by broth microdilution method; assay type: functional
Pseudomonas aeruginosa [5] = experiment: Antibacterial activity against Pseudomonas aeruginosa ATCC 15442 after 18 to 22 hrs in absence of colistin by broth microdilution method; assay type: functional
Escherichia coli [6] = experiment: Antibacterial activity against Escherichia coli 1411 harboring delta-acrAB after 18 to 22 hrs in absence of colistin by broth microdilution method; assay type: functional
Enterococcus faecium [7] = experiment: Antibacterial activity against vancomycin-resistant Enterococcus faecium ATCC 700221 after 18 to 22 hrs in absence of colistin by broth microdilution method; assay type: functional
Acinetobacter baumannii [8] = experiment: Antibacterial activity against Acinetobacter baumanii ATCC 19606 after 18 to 22 hrs in presence of 1/4 times MIC colistin by broth microdilution method; assay type: functional; conditions: ATCC 19606 = CIP 70.34 = JCM 6841; in short: as §1
Enterobacter cloacae [9] = experiment: Antibacterial activity against Enterobacter cloacae BAA-1154 after 18 to 22 hrs in presence of 1/4 times MIC colistin by broth microdilution method; assay type: functional; in short: as §1
Klebsiella pneumoniae [10] = experiment: Antibacterial activity against Klebsiella pneumoniae BAA-1706 after 18 to 22 hrs in presence of 1/4 times MIC colistin by broth microdilution method; assay type: functional; in short: as §1
Pseudomonas aeruginosa [11] = experiment: Antibacterial activity against Pseudomonas aeruginosa ATCC 15442 after 18 to 22 hrs in presence of 1/4 times MIC colistin by broth microdilution method; assay type: functional; in short: as §1
Staphylococcus aureus = experiment: Antibacterial against Methicillin-Resistant Staphylococcus aureus after 18 to 20 hrs by broth microdilution method; assay type: functional
Enterococcus faecium [12] = experiment: Antibacterial activity against Enterococcus faecium clinical isolates after 18 to 22 hrs by broth microdilution method; assay type: functional
In short: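 Enterococcus faecium grown in BHI. MIC by CLSI broth microdilution, 37 °C for 18–22 h. Lowest concentration with no visible growth taken as MIC, reported as MIC50 across the isolates.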

Enterococcus faecalis [13] = experiment: Antibacterial activity against Enterococcus faecalis clinical isolates after 18 to 22 hrs by broth microdilution method; assay type: functional
In short: (§2)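 CLSI broth microdilution against panels of enterococcal isolates. E. faecalis grown in TSB, E. faecium in BHI, 37 °C for 18–22 h. MIC is the lowest concentration without visible growth. MIC50 is the value inhibiting 50% of isolates in each group.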

Enterococcus faecium [14] = experiment: Bactericidal activity against Vancomycin-resistant Enterococcus faecium clinical isolates after 18 to 22 hrs by broth microdilution method; assay type: functional
In short: (§3)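 MBC follows the broth microdilution MIC. 5 μL aliquots spotted onto TSA (E. faecalis) or BHI agar (E. faecium), incubated 37 °C for 18–22 h. MBC is the concentration giving >99% reduction in bacterial count. MBC50 is the value for 50% of isolates.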

Enterococcus faecium [15] = experiment: Bactericidal activity against Enterococcus faecium after 18 to 22 hrs by broth microdilution method; assay type: functional
In short: (§4)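 MBC determined after the broth microdilution MIC. 5 μL aliquots plated onto TSA (E. faecalis) or BHI agar (E. faecium) and incubated at 37 °C for 18–22 h. MBC is the concentration giving >99% reduction in cell count, reported as MBC50.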

Enterococcus faecalis [16] = experiment: Bactericidal activity against Enterococcus faecalis clinical isolates after 18 to 22 hrs by broth microdilution method; assay type: functional; in short: as §4
Enterococcus faecium [17] = experiment: Bactericidal activity against vancomycin-resistant Enterococcus faecium ATCC 700221 at 4 times MIC after 2 hrs by time-kill assay; assay type: functional
In short: (§5)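 Late-log cells diluted to ~5 × 10^6 CFU/mL and exposed in triplicate to 4 × MIC, in TSB (E. faecalis HM-201) or BHI (E. faecium ATCC 700221) at 37 °C. Sampled at 0, 2, 4, 6, 8, 10, 12 and 24 h, diluted serially in PBS and plated on TSA or BHI agar. CFU/mL counted after 18–22 h. DMSO served as negative control.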

Enterococcus faecium [18] = experiment: Bactericidal activity against vancomycin-resistant Enterococcus faecium ATCC 700221 at 4 times MIC after 24 hrs by time-kill assay; assay type: functional; in short: as §5
Enterococcus faecium [19] = experiment: Bacteriostatic activity against vancomycin-resistant Enterococcus faecium ATCC 700221 assessed as reduction in CFU at 4 times MIC after 24 hrs; assay type: functional; in short: as §5
HRT-18 cell line [20] = experiment: Cytotoxicity against human HRT18 cells assessed as reduction in cell viability up to 40 ug/ml after 2 hrs by MTS assay; assay type: cell-based; conditions: hrt-18, 2 h
In short: (§6)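 HRT-18 cells maintained in RPMI-1640 with 10% fetal horse serum at 37 °C, 5% CO2. Exposed to 5, 10, 20 or 40 μg/mL for 2 or 24 h, then MTS added and absorbance read at 490 nm. Viability expressed relative to untreated cells, n ≥ 3, one-way ANOVA with Dunnett's test.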

HRT-18 cell line [21] = experiment: Cytotoxicity against human HRT18 cells assessed as reduction in cell viability at 20 ug/ml after 24 hrs by MTS assay; assay type: cell-based; conditions: hrt-18, 24 h; in short: as §6
HRT-18 cell line [22] = experiment: Cytotoxicity against human HRT18 cells assessed as reduction in cell viability at 40 ug/ml after 24 hrs by MTS assay; assay type: cell-based; conditions: hrt-18, 24 h; in short: as §6
Enterococcus faecalis [23] = experiment: Antibacterial activity against Enterococcus faecalis ATCC 31975 at 4 to 8 times MIC after 48 hrs by broth microdillution method; assay type: functional
In short: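 Single-step resistance selection. Cultures of 5 × 10^8 to 5 × 10^10 CFU/mL spread on TSA containing compound at 2×, 4× or 8× MIC and incubated aerobically at 37 °C for 48 h. Colony MICs rechecked by broth microdilution. Frequency calculated as resistant colonies per inoculum.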

Enterococcus faecalis [24] = experiment: Antibacterial activity against vancomycin-resistant Enterococcus faecalis ATCC 51299 assessed as ratio of MIC after and before 6 serial passages measured after 18 hrs by broth microdillution method; assay type: functional
In short: (§7)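 Multi-step selection over 14 passages in two weeks. McFarland 0.5 inoculum diluted 1:300 in TSB (E. faecalis) or BHI (E. faecium) to 1 × 10^5 CFU/mL. Each passage reinoculated at ~5 × 10^5 CFU/mL from the sub-inhibitory well of the previous plate. Compounds serially diluted in triplicate, incubated ≥18 h at 37 °C, MIC read visually. Resistance defined as >4-fold MIC rise.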

Enterococcus faecium [25] = experiment: Antibacterial activity against vancomycin-resistant Enterococcus faecium ATCC HM-968 assessed as ratio of MIC after and before 11 serial passages measured after 18 hrs by broth microdillution method; assay type: functional; in short: as §7
Enterococcus faecalis [26] = experiment: Antibacterial activity against vancomycin-resistant Enterococcus faecalis ATCC 51299 assessed as ratio of MIC after and before 11 serial passages measured after 18 hrs by broth microdillution method; assay type: functional; in short: as §7
Enterococcus faecalis [27] = experiment: Synergistic antimicrobial activity against Enterococcus faecalis ATCC 49532 after 20 hrs in presence of ciprofloxacin by checkerboard assay; assay type: functional
In short: (§8)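 Checkerboard in TSB with a starting inoculum of 1×10^5 CFU/mL. Compound and antibiotic diluted from 2× or 4× MIC along perpendicular axes. Incubated 20 h at 37 °C. ΣFIC calculated: ≤0.5 synergy, >0.5 to <2 additive, 2–4 indifference, >4 antagonism.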

Enterococcus faecalis [28] = experiment: Synergistic antimicrobial activity against Enterococcus faecalis ATCC 49533 after 20 hrs in presence of ciprofloxacin by checkerboard assay; assay type: functional; in short: as §8
Enterococcus faecium [29] = experiment: Ratio of MBC50 to MIC50 for vancomycin-resistant Enterococcus faecium ATCC 700221; assay type: functional
Escherichia coli [30] = experiment: Antibacterial activity against Escherichia coli O157:H7 ATCC 35150 after 18 to 22 hrs in presence of 1/4 times MIC colistin by broth microdilution method; assay type: functional
Enterococcus faecalis [31] = experiment: Antibacterial activity against vancomycin-resistant Enterococcus faecalis clinical isolates after 18 to 22 hrs by broth microdilution method; assay type: functional; in short: as §2
Enterococcus faecalis [32] = experiment: Bactericidal activity against vancomycin-resistant Enterococcus faecalis clinical isolates after 18 to 22 hrs by broth microdilution method; assay type: functional; in short: as §3
Enterococcus faecalis [33] = experiment: Bactericidal activity against vancomycin-resistant Enterococcus faecalis HM-201 at 4 times MIC after 2 hrs by time-kill assay; assay type: functional; in short: as §5
Enterococcus faecium [34] = experiment: Bactericidal activity against vancomycin-resistant Enterococcus faecium ATCC 700221 at 4 times MIC after 4 hrs by time-kill assay; assay type: functional; in short: as §5
Enterococcus faecium [35] = experiment: Antibacterial activity against vancomycin-resistant Enterococcus faecium ATCC HM-968 after 14 serial passages measured after 18 hrs by broth microdillution method; assay type: functional; in short: as §7
[36] = Toxicity in Caenorhabditis elegans AU37 assessed as worm survival at 20 ug/ml after 24 hrs by microscopic analysis; conditions: AU37, caenorhabditis elegans
In short: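 Adult C. elegans AU37, 15–20 per well, exposed in triplicate to 10 or 20 μg/mL, with sterile water as negative control. Viability checked by microscopy. Result reported as percent viable worms after 24 h exposure.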

Enterococcus faecalis [37] = experiment: Antibacterial activity against vancomycin-resistant Enterococcus faecalis HM-201 infected in Caenorhabditis elegans AU37 assessed as reduction in bacterial burden at 20 ug/ml after 18 hrs by CFU-based […] analysis relative to control; assay type: functional; design: scale not given: the % may be the effect or the level left
In short: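 C. elegans AU37 adults infected on an E. faecalis HM-201 lawn for 2 h, washed in M9, 20–25 worms per well. Treated in triplicate with 20 μg/mL, with water as negative control. Worms washed, lysed with silicon carbide by vortexing, diluted serially and plated on TSA with 50 μg/mL gentamicin. CFU counted after 18 h at 37 °C and expressed as % reduction versus untreated worms.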

Row | SMILES | MIC (Acinetobacter baumannii [1]) | MIC (Escherichia coli [2]) | MIC (Enterobacter cloacae [3]) | MIC (Klebsiella pneumoniae [4]) | MIC (Pseudomonas aeruginosa [5]) | MIC (Escherichia coli [6]) | MIC (Enterococcus faecium [7]) | MIC (Acinetobacter baumannii [8]) | MIC (Enterobacter cloacae [9]) | MIC (Klebsiella pneumoniae [10]) | MIC (Pseudomonas aeruginosa [11]) | MIC (Staphylococcus aureus) | MIC50 (Enterococcus faecium [12]) | MIC50 (Enterococcus faecalis [13]) | MBC50 (Enterococcus faecium [14]) | MBC50 (Enterococcus faecium [15]) | MBC50 (Enterococcus faecalis [16]) | Activity (HRT-18 cell line [20]) | Activity (HRT-18 cell line [21]) | Activity (HRT-18 cell line [22]) | also measured
1 | C/C(=N\NC(=N)N)c1sc(-c2ccc(-c3ccccc3)cc2)nc1C | 8 µg/mL (≈ 22.9 µM) | > 128 µg/mL | > 128 µg/mL | > 128 µg/mL | > 128 µg/mL | 4 µg/mL (≈ 11.4 µM) | 0.5 µg/mL (≈ 1.43 µM) | 1 µg/mL | 1 µg/mL | 2 µg/mL | 1 µg/mL | 1.3 to 5.6 µg/mL (≈ 3.72 to 16 µM) | 8 µg/mL (≈ 22.9 µM) | 8 µg/mL (≈ 22.9 µM) | 16 µg/mL (≈ 45.8 µM) | 16 µg/mL (≈ 45.8 µM) | 16 µg/mL (≈ 45.8 µM) | Non-Toxic | Non-Toxic | Toxic | Activity (Enterococcus faecium [17]): Active; Activity (Enterococcus faecium [18]): inactive; Activity (Enterococcus faecium [19]): Active; Activity (Enterococcus faecalis [23]): Active; Ratio (Enterococcus faecalis [24]): 1; Ratio (Enterococcus faecium [25]): 1; Ratio (Enterococcus faecalis [26]): 2; fractional inhibitory concentration index (FICI) (Enterococcus faecalis [27]): 0.63 - 1; fractional inhibitory concentration index (FICI) (Enterococcus faecalis [28]): 0.63 - 1; Ratio (Enterococcus faecium [29]): >4
2 | CCCCC#Cc1ccc(-c2nc(C)c(/C(C)=N/NC(=N)N)s2)cc1 | 8 µg/mL (≈ 22.6 µM) | > 128 µg/mL | > 128 µg/mL | > 128 µg/mL | > 128 µg/mL | 8 µg/mL (≈ 22.6 µM) | 0.5 µg/mL (≈ 1.41 µM) | 1 µg/mL | 1 µg/mL | 1 µg/mL | 1 µg/mL | 1.3 to 5.6 µg/mL (≈ 3.68 to 15.8 µM) | 4 µg/mL (≈ 11.3 µM) | 8 µg/mL (≈ 22.6 µM) | 4 µg/mL (≈ 11.3 µM) | 4 µg/mL (≈ 11.3 µM) | 8 µg/mL (≈ 22.6 µM) | Non-Toxic | Non-Toxic | Toxic | MIC (Escherichia coli [30]): 1 µg/mL; MIC50 (Enterococcus faecalis [31]): 4 µg/mL (≈ 11.3 µM); MBC50 (Enterococcus faecalis [32]): 4 µg/mL (≈ 11.3 µM); Activity (Enterococcus faecalis [33]): Active; Activity (Enterococcus faecium [34]): Active; Activity (Enterococcus faecalis [23]): Active; Ratio (Enterococcus faecalis [24]): 1; Activity (Enterococcus faecium [35]): Active; fractional inhibitory concentration index (FICI) (Enterococcus faecalis [27]): 0.63 - 1; fractional inhibitory concentration index (FICI) (Enterococcus faecalis [28]): 0.63 - 1; survival at 24 h, 20 ug/ml [36]: 90%; Activity (Enterococcus faecalis [37]): 94%
